Measured values from ChEMBL document CHEMBL1145774, “Synthesis and biological effects of novel 2-amino-3-naphthoylthiophenes as allosteric enhancers of the A1 adenosine receptor” (J Med Chem, 2003).

Columns and labels:
[1] = molecular target: T1, Adenosine receptor A1 (Homo sapiens) (UniProt P30542); assay: Percent change in cAMP content of CHO (Chinese hamster ovary) cells expressing human Adenosine A1 receptor at 1 uM; assay type: functional, cell-based
T1 sequence (whole entry): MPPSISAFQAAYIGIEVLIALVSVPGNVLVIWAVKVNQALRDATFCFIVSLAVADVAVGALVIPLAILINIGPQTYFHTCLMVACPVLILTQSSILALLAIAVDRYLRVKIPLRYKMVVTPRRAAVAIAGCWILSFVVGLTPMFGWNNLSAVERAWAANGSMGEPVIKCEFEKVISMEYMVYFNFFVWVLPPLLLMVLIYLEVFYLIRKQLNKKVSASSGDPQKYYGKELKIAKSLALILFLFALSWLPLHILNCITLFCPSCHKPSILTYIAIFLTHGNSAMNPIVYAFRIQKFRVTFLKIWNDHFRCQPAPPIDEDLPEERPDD
Procedure, shortened: (§1)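 CHO cells stably expressing human A1 receptor (~8000 fmol/mg protein) were grown in Ham's F-12 with 10% FBS and G-418 for 48 h to confluence. HCl (50 mM final) stopped the reaction, and cAMP was measured by radioimmunoassay. Values are % change versus no-compound control, mean ± SEM of six experiments.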

[2] = molecular target: T1, Adenosine receptor A1 (Homo sapiens); assay: Dissociation of [3H]CCPA from Adenosine A1 receptor in CHO cells at 10 uM as percent K-1; assay type: cell-based
Procedure, shortened: (§2)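 [3H]CCPA was bound to ADA-treated CHO:hA1 membranes in 50 mM Tris-HCl pH 7.4 at 25 °C. Dissociation was started by adding R-PIA (1 µM) with test agent (10 µM), and specific binding was measured 2–180 min afterwards. Kinetic fits gave t1/2 and K-1, expressed as % change from control. Values are the mean of three experiments.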

[3] = molecular target: T2, Adenosine receptor A3 (Homo sapiens) (UniProt P0DMS8); assay: Ability to displace the binding of [3H]-MRE 3008-F20 to the ligand binding site of CHO:hA3 (human Adenosine receptor) at concentration of 10 uM
T2 sequence (whole entry): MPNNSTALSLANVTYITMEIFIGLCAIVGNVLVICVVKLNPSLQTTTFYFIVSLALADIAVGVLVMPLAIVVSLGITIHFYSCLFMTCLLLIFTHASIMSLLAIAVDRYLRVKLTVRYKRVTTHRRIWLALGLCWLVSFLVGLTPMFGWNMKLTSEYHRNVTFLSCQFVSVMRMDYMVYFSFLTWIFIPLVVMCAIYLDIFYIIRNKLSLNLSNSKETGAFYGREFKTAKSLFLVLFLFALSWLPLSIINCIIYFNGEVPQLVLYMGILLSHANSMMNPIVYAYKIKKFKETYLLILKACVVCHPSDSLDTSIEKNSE
Procedure, shortened: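 Assays used 2 nM [3H]MRE 3008F20 on CHO:hA3 membranes (100 µg protein, ADA-treated) for 150 min at 4 °C, in Tris-HCl with MgCl2 and 1 mM EDTA, pH 7.4, with compound from DMSO (1% final). Bound ligand was separated by filtration. Results are % displacement by 10 µM compound, ±STD, n = 3.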

[4] = molecular target: T1, Adenosine receptor A1 (Homo sapiens); assay: Ability to displace the binding of [3H]DPCPX to the ligand binding site of CHO:hA1 (human Adenosine A1 receptor) at concentration of 10 uM
Procedure, shortened: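 Membranes came from hypotonic lysis of CHO:hA1 cells, a 100 000g pellet and ADA 2 U/mL treatment for 30 min at 37 °C. Membranes (100 µg protein) were incubated with 1 nM [3H]DPCPX in Tris-HCl pH 7.4 for 150 min at 25 °C, with compound added from DMSO (1% final). Nonspecific binding was taken with 1 µM DPCPX, and bound ligand was separated on GF/B filters.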

[5] = molecular target: T1, Adenosine receptor A1 (Homo sapiens); assay: Dissociation rate of [3H]CCPA from Adenosine A1 receptor expressing CHO cells at 10 uM as percent t1/2; assay type: cell-based; procedure, shortened: as §2
[6] = molecular target: Adenosine receptor A2a (Homo sapiens) (UniProt P29274); assay: Ability to displace the binding of [3H]-ZM 241385, to the ligand binding site of CHO:hA2A (human Adenosine A2A receptor) at concentration of 10 uM
Sequence of Adenosine receptor A2a (Homo sapiens) (P29274 whole entry): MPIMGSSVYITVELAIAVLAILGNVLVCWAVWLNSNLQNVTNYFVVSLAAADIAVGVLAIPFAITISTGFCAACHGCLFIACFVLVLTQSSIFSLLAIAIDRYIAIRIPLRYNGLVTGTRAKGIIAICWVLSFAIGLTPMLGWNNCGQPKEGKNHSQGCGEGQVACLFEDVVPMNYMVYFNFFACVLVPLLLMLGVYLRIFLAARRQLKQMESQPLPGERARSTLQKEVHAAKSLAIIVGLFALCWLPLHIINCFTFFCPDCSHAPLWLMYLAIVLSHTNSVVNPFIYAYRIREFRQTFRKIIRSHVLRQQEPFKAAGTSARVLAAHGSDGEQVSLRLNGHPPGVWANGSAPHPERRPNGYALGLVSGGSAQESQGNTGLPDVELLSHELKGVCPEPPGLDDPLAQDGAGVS
Procedure, shortened: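 CHO:hA2A membranes (100 µg protein, ADA-treated) were incubated with 2 nM [3H]ZM 241385 in Tris-HCl with MgCl2, pH 7.4, for 60 min at 4 °C, with compound from DMSO (1% final). Nonspecific binding was taken with 1 µM ZM241385. After filtration, results are % displacement by 10 µM compound, ±STD, n = 3.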

[7] = molecular target: T1, Adenosine receptor A1 (Homo sapiens); assay: Percent change in cAMP content of CHO (Chinese hamster ovary) cells expressing human Adenosine A1 receptor at 0.01 uM; assay type: functional, cell-based; procedure, shortened: as §1
[8] = molecular target: T1, Adenosine receptor A1 (Homo sapiens); assay: Percent change in cAMP content of CHO (Chinese hamster ovary) cells expressing human Adenosine A1 receptor at 10 uM; assay type: functional, cell-based; procedure, shortened: as §1
[9] = molecular target: T1, Adenosine receptor A1 (Homo sapiens); assay: Percent change in cAMP content of CHO (Chinese hamster ovary) cells expressing human Adenosine A1 receptor at 0.1 uM; assay type: functional, cell-based; procedure, shortened: as §1
[10] = molecular target: T1, Adenosine receptor A1 (Homo sapiens); assay: Percent change in cAMP in CHO cells expressing human Adenosine A1 receptor at 1 uM; assay type: functional, cell-based; procedure, shortened: as §1

| SMILES | Change [1] | K-1 decrease [2] | inhibition [3] | inhibition [4] | T1/2 increase [5] | inhibition [6] | Change [7] | Change [8] | Change [9] | Change [10] |
| --- | --- | --- | --- | --- | --- | --- | --- | --- | --- | --- |
| Nc1sc2c(c1C(=O)c1ccc(Cl)c3ccccc13)CCCC2 | -25% | 27% | 30.5% | 4.8% | 36% | -0% | -11% | -44% | 3% |  |
| Nc1sc2c(c1C(=O)c1ccc3ccccc3c1)CCCC2 | -28% | 9% | -0% | 3.3% | 10% | -0% | -13% | -42% | -24% |  |
| Nc1sc2c(c1C(=O)c1ccc(I)c3ccccc13)CCC2 | -22% | 29% | -0% | 3.3% | 41% | -0% | -6% | -75% | -8% |  |
| Nc1sc2c(c1C(=O)c1cccc3ccccc13)CCC2 | -29% | -0% | -0% | 8% | -0% | -0% | -0.6% | -60% | -6% |  |
| Cc1sc(N)c(C(=O)c2cccc3ccccc23)c1C |  | 46% | 18% | -0% | 85% | -0% | -0.6% | -45% | -3% | 6% |
| Nc1sc2c(c1C(=O)c1ccc(Br)c3ccccc13)CCC2 | -14% | 4% | 22% | -0% | 4% | -0% | 3% | -67% | 19% |  |
| Nc1sc2c(c1C(=O)c1ccc(Br)c3ccccc13)CCCC2 | -29% | 30% | 48.5% | 12% | 43% | 3% | -6% | -72% | -10% |  |
| Nc1sc2c(c1C(=O)c1cccc3ccccc13)CCCC2 | -22% | 23% | 34.5% | 2% | 29% | -0% | -11% | -52% | -15% |  |
| Cc1sc(N)c(C(=O)c2cccc(C(F)(F)F)c2)c1C | -13% | 30% | 21% | -0% | 43% | -0% | -1% | -50% | -7% |  |
| Nc1sc2c(c1C(=O)c1ccc(Cl)c3ccccc13)CCC2 | -27% | 30% | -0% | -0% | 43% | -0% | -10% | -55% | 15% |  |
| Nc1sc2c(c1C(=O)c1ccc3ccccc3c1)CCN(Cc1ccccc1F)C2 | -10% |  | -0% | 3% |  | -0% | -3% | -31% | -3% |  |
| Nc1sc2c(c1C(=O)c1ccc(I)c3ccccc13)CCCC2 | -24% | 38% | 48% | 15.3% | 60% | 3% | -3% | -67% | -4% |  |
| Nc1sc2c(c1C(=O)c1ccc3ccccc3c1)CCC2 | -15% | 29% | 54% | 14.5% | 42% | -0% | -19% | -51% | -14% |  |
